Reference: article PMC2999657 (Biochemistry, 2010)

What was measured:
[1] = Spontaneous hydrolysis in neutral aqueous buffer; assay type: physicochemical; details: pH 7.5, 25 °C
Summary of the method: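 Test compounds were diluted from concentrated acetonitrile stocks to ≤5% acetonitrile in 20 mM MOPS, pH 7.5, at 25 °C, and their hydrolysis without enzyme was followed by UV-vis. Full progress curves were fit to a pseudo-first-order equation by nonlinear least squares, and triplicate rate constants were averaged. The clavulanic acid reference (85 μM) was run in 25 mM MOPS, pH 7.5, at 25 °C, read at 260 nm.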

class C P99 β-lactamase = class C P99 β-lactamase (Enterobacter cloacae, UniProt P05364); assay type: biochemical; details: steady state turnover by P99 β-lactamase, 20 mM MOPS pH 7.5, 25 °C
Sequence of class C P99 β-lactamase (P05364 21-381): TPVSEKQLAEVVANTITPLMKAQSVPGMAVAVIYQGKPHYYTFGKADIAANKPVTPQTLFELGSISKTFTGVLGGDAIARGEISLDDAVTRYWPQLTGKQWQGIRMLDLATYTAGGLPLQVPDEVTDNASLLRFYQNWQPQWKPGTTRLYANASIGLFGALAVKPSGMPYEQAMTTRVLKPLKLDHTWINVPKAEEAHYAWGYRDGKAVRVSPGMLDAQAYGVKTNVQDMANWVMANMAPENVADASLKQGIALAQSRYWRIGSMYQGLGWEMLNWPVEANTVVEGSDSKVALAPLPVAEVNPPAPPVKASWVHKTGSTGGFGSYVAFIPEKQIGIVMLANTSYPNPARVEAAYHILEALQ

[2] = pKa determination by spectrophotometric titration; assay type: physicochemical; details: spectrophotometric titration at 233 nm, 25 °C, ionic strength 1.0
P99 β-lactamase [3] = biological target: T1, P99 β-lactamase (Enterobacter cloacae, UniProt P05364); assay type: biochemical; details: pH range 6.0–9.5, 25 °C, ionic strength 1.0
T1 sequence (P05364 21-381): as above

[4] = biological target: class D OXA-1 β-lactamase (Escherichia coli, UniProt P13661); assay: OXA-1 β-lactamase hydrolysis and inhibition; assay type: biochemical
Sequence of class D OXA-1 β-lactamase (P13661 26-276): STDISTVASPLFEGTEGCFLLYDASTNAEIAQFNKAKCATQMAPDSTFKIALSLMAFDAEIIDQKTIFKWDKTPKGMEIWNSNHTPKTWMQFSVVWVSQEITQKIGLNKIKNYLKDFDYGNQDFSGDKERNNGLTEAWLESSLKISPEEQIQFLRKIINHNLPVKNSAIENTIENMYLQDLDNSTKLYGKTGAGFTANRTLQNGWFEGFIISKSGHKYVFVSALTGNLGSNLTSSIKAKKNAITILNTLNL

[5] = biological target: Streptomyces R61 DD-peptidase (Streptomyces sp., UniProt P15555); assay: Hydrolysis in the presence of R61 DD-peptidase; assay type: biochemical; details: enzyme 0.5 μM
Sequence of Streptomyces R61 DD-peptidase (P15555 32-406): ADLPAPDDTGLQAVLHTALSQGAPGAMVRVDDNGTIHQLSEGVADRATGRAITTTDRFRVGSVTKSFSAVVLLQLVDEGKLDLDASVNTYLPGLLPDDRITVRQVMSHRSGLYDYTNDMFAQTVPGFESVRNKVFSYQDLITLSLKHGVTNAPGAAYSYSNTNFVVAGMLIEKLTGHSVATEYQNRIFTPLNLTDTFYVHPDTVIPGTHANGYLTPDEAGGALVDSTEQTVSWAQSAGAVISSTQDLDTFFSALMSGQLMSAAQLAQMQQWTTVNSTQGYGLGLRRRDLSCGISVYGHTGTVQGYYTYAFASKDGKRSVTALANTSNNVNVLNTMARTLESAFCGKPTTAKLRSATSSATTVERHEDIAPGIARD

[6] = biological target: Actinomadura R39 DD-peptidase (Actinomadura sp., UniProt P39045); assay: Hydrolysis in the presence of R39 DD-peptidase; assay type: biochemical
Sequence of Actinomadura R39 DD-peptidase (P39045 50-538): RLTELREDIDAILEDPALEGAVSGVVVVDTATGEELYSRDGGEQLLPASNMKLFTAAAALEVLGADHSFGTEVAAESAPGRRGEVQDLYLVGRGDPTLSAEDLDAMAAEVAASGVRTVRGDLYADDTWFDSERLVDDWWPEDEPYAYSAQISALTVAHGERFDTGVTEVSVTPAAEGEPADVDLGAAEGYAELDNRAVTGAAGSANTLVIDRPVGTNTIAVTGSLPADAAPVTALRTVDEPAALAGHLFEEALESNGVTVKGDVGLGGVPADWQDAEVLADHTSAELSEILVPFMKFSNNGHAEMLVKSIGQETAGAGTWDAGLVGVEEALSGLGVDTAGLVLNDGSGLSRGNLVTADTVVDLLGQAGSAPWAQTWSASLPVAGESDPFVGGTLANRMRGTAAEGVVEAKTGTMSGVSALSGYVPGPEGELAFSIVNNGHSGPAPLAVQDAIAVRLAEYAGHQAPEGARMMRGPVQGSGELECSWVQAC

class C ampC β-lactamase = class C ampC β-lactamase (Escherichia coli, UniProt P00811); assay: ampC β-lactamase substrate activity; assay type: biochemical
Sequence of class C ampC β-lactamase (P00811 20-377): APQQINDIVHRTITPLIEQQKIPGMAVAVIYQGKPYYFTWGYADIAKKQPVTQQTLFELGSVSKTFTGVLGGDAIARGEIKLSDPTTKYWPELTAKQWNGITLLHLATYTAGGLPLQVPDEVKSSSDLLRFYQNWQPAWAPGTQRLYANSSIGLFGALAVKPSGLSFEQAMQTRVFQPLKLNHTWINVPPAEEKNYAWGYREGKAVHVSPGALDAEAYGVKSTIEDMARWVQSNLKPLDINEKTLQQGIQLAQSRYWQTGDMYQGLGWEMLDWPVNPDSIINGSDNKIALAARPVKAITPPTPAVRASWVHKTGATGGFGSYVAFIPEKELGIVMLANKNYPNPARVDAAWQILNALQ

[7] = in dioxane/water; cited from earlier work
P99 β-lactamase [8] = biological target: T1, P99 β-lactamase; assay: P99 β-lactamase activity with time after incubation with compound; assay type: biochemical; details: enzyme 0.25 μM, compound 100 μM

## O=C(NOC(=O)C(O)Cc1ccccc1)OCc1ccccc1 (stereo not shown) [Compound 7, N-(Benzyloxycarbonyl)-O-(2-hydroxy-3-phenylpropanoyl)hydroxylamine]
[1]; 20 mM MOPS
  ksp, rate constant of spontaneous hydrolysis: (8.2 ± 0.8) × 10^−5 s^−1
Class C P99 β-lactamase
  Km: 71 ± 10 µM
[2]
  pKa (acidic NH proton): 7.58 ± 0.03
P99 β-lactamase [3]
  pKa for decreasing activity in pH-rate profile: 7.6 ± 0.2
[4]
  fast reversible or slow inhibition of the OXA-1 enzyme: no significant fast reversible or slow inhibition
[4]; 20 mM MOPS, 50 mM NaHCO3, 0.1 % gelatin, pH 7.5
  hydrolysis catalyzed by OXA-1: did not catalyze hydrolysis
[5]
  substrate activity with R61 DD-peptidase: not substrates
[6]
  substrate activity with R39 DD-peptidase: not substrates
Class C ampC β-lactamase
  substrate activity with ampC β-lactamase: good substrate

## O=C(NOC(=O)C(O)Cc1ccccc1)OCc1ccccc1 (stereo not shown) [Compound 8, N-(Benzyloxycarbonyl)-O-(2-hydroxy-3-phenylpropanoyl)hydroxylamine]
Class C P99 β-lactamase
  Km: 340 ± 60 µM

## O=C(O)[C@H]1/C(=C/CO)O[C@@H]2CC(=O)N21 [clavulanic acid, reference compound]
[1]; 85 μM in 25 mM MOPS buffer, monitored at 260 nm
  spontaneous hydrolysis rate constant: 8e-05 s⁻¹

## O=[N+]([O-])c1ccc(O)cc1 [p-nitrophenol]
[7]
  pKa: 9.4

## N-(Benzyloxycarbonyl)-O-(1-D-carboxy-ethoxycarbonyl)hydroxylamine [2 (R = CH2Ph, R′=Me)]
P99 β-lactamase [8]
  enzyme activity against cephalothin with time after mixing: initial loss of enzyme activity, measured against the good substrate, cephalothin, followed by a slower restoration of activity
